Measurements from ChEMBL document CHEMBL4406880, “Design, synthesis, and bioactivity of dihydropyrimidine derivatives as kinesin spindle protein inhibitors” (Bioorg Med Chem, 2019).

Key:
Type in all cases: functional
Malme-3M = test: Growth inhibition of human MALME-3M cells assessed as growth percentage at 10 uM incubated for 48 hrs by sulforhodamine B assay relative to control; conditions: read-out: Activity
Method in brief: (§1)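 NCI-60 one-dose screen. Cells in RPMI 1640 with 5% FBS and 2 mM L-glutamine, seeded at 5,000–40,000 cells/well according to doubling time, and preincubated overnight at 37 °C, 5% CO2. A time-zero plate was TCA-fixed at drug addition. Compound from DMSO stock, final 10 µM, 48 h; DMSO vehicle controls. Fixation with TCA, 10% final (16% for suspension cells). SRB stain, Tris solubilization, A515. Result given as % growth versus untreated cells.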

NCI-H23 = test: Growth inhibition of human NCI-H23 cells assessed as growth percentage at 10 uM incubated for 48 hrs by sulforhodamine B assay relative to control; conditions: NCI-H23, 48 h, read-out: Activity; method in brief: as §1
SF-539 = test: Growth inhibition of human SF539 cells assessed as growth percentage at 10 uM incubated for 48 hrs by sulforhodamine B assay relative to control; conditions: SF-539, 48 h, read-out: Activity
Method in brief: (§2)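 NCI-60 single-dose screen. Cells were grown in RPMI 1640 with 5% FBS and 2 mM L-glutamine and plated at 5,000–40,000 cells/well. After an overnight preincubation at 37 °C in 5% CO2, compound was added at a final 10 µM from a DMSO stock, with DMSO/PBS controls. After 48 h, cells were TCA-fixed and stained with 0.4% SRB, and absorbance was read at 515 nm. Growth is given as a percentage of untreated control.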

SF-268 = test: Growth inhibition of human SF268 cells assessed as growth percentage at 10 uM incubated for 48 hrs by sulforhodamine B assay relative to control; conditions: SF-268, 48 h, read-out: Activity; method in brief: as §2
IGROV-1 = test: Growth inhibition of human IGROV1 cells assessed as growth percentage at 10 uM incubated for 48 hrs by sulforhodamine B assay relative to control; conditions: IGROV-1, 48 h, read-out: Activity; method in brief: as §1
NCI-H226 = test: Growth inhibition of human NCI-H226 cells assessed as growth percentage at 10 uM incubated for 48 hrs by sulforhodamine B assay relative to control; conditions: NCI-H226, 48 h, read-out: Activity; method in brief: as §1
MCF7 = test: Growth inhibition of human MCF7 cells assessed as growth percentage at 10 uM incubated for 48 hrs by sulforhodamine B assay relative to control; conditions: MCF7, 48 h, read-out: Activity; method in brief: as §1
TK-10 = test: Growth inhibition of human TK10 cells assessed as growth percentage at 10 uM incubated for 48 hrs by sulforhodamine B assay relative to control; conditions: TK-10, 48 h, read-out: Activity; method in brief: as §2
K562 = test: Growth inhibition of human K562 cells assessed as growth percentage at 10 uM incubated for 48 hrs by sulforhodamine B assay relative to control; conditions: K562, 48 h, read-out: Activity; method in brief: as §1
KM12 = test: Growth inhibition of human KM12 cells assessed as growth percentage at 10 uM incubated for 48 hrs by sulforhodamine B assay relative to control; conditions: KM12, 48 h, read-out: Activity; method in brief: as §1
SNB-75 = test: Growth inhibition of human SNB75 cells assessed as growth percentage at 10 uM incubated for 48 hrs by sulforhodamine B assay relative to control; conditions: SNB-75, 48 h, read-out: Activity; method in brief: as §2
RXF 393 = test: Growth inhibition of human RXF393 cells assessed as growth percentage at 10 uM incubated for 48 hrs by sulforhodamine B assay relative to control; conditions: RXF 393, 48 h, read-out: Activity; method in brief: as §2
MDA-MB-435 = test: Growth inhibition of human MDA-MB-435 cells assessed as growth percentage at 10 uM incubated for 48 hrs by sulforhodamine B assay relative to control; conditions: MDA-MB-435, 48 h, read-out: Activity; method in brief: as §1
HOP-92 = test: Growth inhibition of human HOP92 cells assessed as growth percentage at 10 uM incubated for 48 hrs by sulforhodamine B assay relative to control; conditions: HOP-92, 48 h, read-out: Activity; method in brief: as §1
CAKI-1 = test: Growth inhibition of human Caki1 cells assessed as growth percentage at 10 uM incubated for 48 hrs by sulforhodamine B assay relative to control; conditions: CAKI-1, 48 h, read-out: Activity
Method in brief: (§3)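 NCI-60 one-dose screen: cells in RPMI 1640 with 5% FBS and 2 mM L-glutamine, plated at 5,000–40,000 cells/well and preincubated 24 h at 37 °C, 5% CO2. Compound is added from a DMSO stock to a final 10 µM and incubated 48 h. Cells are TCA-fixed and stained with sulforhodamine B, read at 515 nm. Output is % growth versus untreated control, with a time-zero plate.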

786-0 = test: Growth inhibition of human 786-0 cells assessed as growth percentage at 10 uM incubated for 48 hrs by sulforhodamine B assay relative to control; conditions: 786-0, 48 h, read-out: Activity; method in brief: as §3
NCI/ADR-RES = test: Growth inhibition of human NCI/ADR-RES cells assessed as growth percentage at 10 uM incubated for 48 hrs by sulforhodamine B assay relative to control; conditions: read-out: Activity; method in brief: as §1
HCC 2998 = test: Growth inhibition of human HCC2998 cells assessed as growth percentage at 10 uM incubated for 48 hrs by sulforhodamine B assay relative to control; conditions: HCC 2998, 48 h, read-out: Activity; method in brief: as §3
M14 = test: Growth inhibition of human M14 cells assessed as growth percentage at 10 uM incubated for 48 hrs by sulforhodamine B assay relative to control; conditions: M14, 48 h, read-out: Activity; method in brief: as §1
MDA-MB-468 = test: Growth inhibition of human MDA-MB-468 cells assessed as growth percentage at 10 uM incubated for 48 hrs by sulforhodamine B assay relative to control; conditions: MDA-MB-468, 48 h, read-out: Activity; method in brief: as §1
HCT-15 = test: Growth inhibition of human HCT15 cells assessed as growth percentage at 10 uM incubated for 48 hrs by sulforhodamine B assay relative to control; conditions: HCT-15, 48 h, read-out: Activity; method in brief: as §3
OVCAR-5 = test: Growth inhibition of human OVCAR5 cells assessed as growth percentage at 10 uM incubated for 48 hrs by sulforhodamine B assay relative to control; conditions: OVCAR-5, 48 h, read-out: Activity; method in brief: as §2
A549 = test: Growth inhibition of human A549/ATCC cells assessed as growth percentage at 10 uM incubated for 48 hrs by sulforhodamine B assay relative to control; conditions: A549, 48 h, read-out: Activity; method in brief: as §3
T47D = test: Growth inhibition of human T47D cells assessed as growth percentage at 10 uM incubated for 48 hrs by sulforhodamine B assay relative to control; conditions: read-out: Activity; method in brief: as §2
UO-31 = test: Growth inhibition of human UO31 cells assessed as growth percentage at 10 uM incubated for 48 hrs by sulforhodamine B assay relative to control; conditions: UO-31, 48 h, read-out: Activity; method in brief: as §2
EKVX = test: Growth inhibition of human EKVX cells assessed as growth percentage at 10 uM incubated for 48 hrs by sulforhodamine B assay relative to control; conditions: read-out: Activity; method in brief: as §3

Row | Compound | growth at 10 µM (Malme-3M) | growth at 10 µM (NCI-H23) | growth at 10 µM (SF-539) | growth at 10 µM (SF-268) | growth at 10 µM (IGROV-1) | growth at 10 µM (NCI-H226) | growth at 10 µM (MCF7) | growth at 10 µM (TK-10) | growth at 10 µM (K562) | growth at 10 µM (KM12) | growth at 10 µM (RXF 393) | growth at 10 µM (HOP-92) | growth at 10 µM (CAKI-1) | growth at 10 µM (786-0) | growth at 10 µM (NCI/ADR-RES) | growth at 10 µM (HCC 2998) | growth at 10 µM (M14) | growth at 10 µM (HCT-15) | growth at 10 µM (OVCAR-5) | growth at 10 µM (A549) | further results
1 | CC1(C)CC(=O)C2=C(C1)NC(=O)NC2c1ccc2c(c1)OCO2 (racemic) | 100% | 104% | 106% | 98.8% | 97.9% | 109% | 98.3% | 106% | 108% | 108% | 118% | 112% | 93.9% | 105% | 104% | 109% | 102% | 103% | 108% | 108% | growth at 10 µM (SNB-75): 97.5%; growth at 10 µM (MDA-MB-435): 106%; growth at 10 µM (MDA-MB-468): 118%; growth at 10 µM (T47D): 106%; growth at 10 µM (UO-31): 84.6%; growth at 10 µM (EKVX): 107%
2 | CC(=O)N1C(=S)NC(C)=C(C(=O)OC(C)C)C1c1ccc2c(c1)OCO2 (racemic) | 98.4% | 100% | 98.2% | 100% | 106% | 94.8% | 97.2% | 103% | 83.2% | 99.7% | 111% | 78.1% | 97.2% | 102% | 103% | 110% | 96.8% | 99.3% | 107% | 99.4% | growth at 10 µM (SNB-75): 97.2%; growth at 10 µM (MDA-MB-435): 102%; growth at 10 µM (MDA-MB-468): 104%; growth at 10 µM (T47D): 70.4%; growth at 10 µM (UO-31): 91.3%; growth at 10 µM (EKVX): 99.7%
3 | CC1=C(C(=O)OCc2ccccc2)C(c2ccc3c(c2)OCO3)n2c(nc3ccccc32)N1 (racemic) | 26 to 39.7% | 49.3 to 56% | 9.94 to 21% | 26 to 59.6% | 36 to 41.4% | 58 to 58.2% | 9 to 20.6% | 64 to 65.6% | 13.8 to 25% | 15 to 17.3% | 30 to 53.2% | 32 to 78.5% | 24 to 34.3% | 31 to 43.1% | 20 to 23.2% | 50 to 56.4% | 28.1 to 35% | 23 to 30.4% | 53 to 64.4% | 34 to 47.1% | growth at 10 µM (T47D): 31 to 40.9%; growth at 10 µM (UO-31): 28 to 51.1%; growth at 10 µM (EKVX): 42 to 64.4%
4 | CC1=C(C(=O)OCc2ccccc2)C(c2ccc3c(c2)OCO3)NC(=S)N1 (racemic) | 115% | 94.5% | 99.3% | 97.3% | 97.6% | 95.8% | 86.8% | 105% | 75.2% | 91.9% | 94.4% | 99% | 81.8% | 105% | 105% | 120% | 102% | 96.5% | 100% | 93.7% | growth at 10 µM (MDA-MB-435): 93.6%; growth at 10 µM (T47D): 74%; growth at 10 µM (UO-31): 89.2%; growth at 10 µM (EKVX): 97.5%
5 | COCCOC(=O)C1=C(C)NC(=S)NC1c1ccc2c(c1)OCO2 (racemic) | 108% | 96.2% | 99.2% | 97.4% | 105% | 90.2% | 89.6% | 104% | 91.8% | 100% | 101% | 108% | 99.8% | 107% | 103% | 110% | 104% | 102% | 109% | 101% | growth at 10 µM (MDA-MB-435): 104%; growth at 10 µM (T47D): 94.8%; growth at 10 µM (UO-31): 87.8%; growth at 10 µM (EKVX): 105%
